Where two headings read alike, the source gives them in different places.

Data set [1] relates to calf-thymus DNA (CT-DNA). The following applies: cited from earlier work.
In data set [2] the test system is necrotic muscle. The experiment in a line: Self-blocking experiment in muscular necrosis model rats. It counts as in vivo, rat. To be noted: 24 h.
Data set [3] concerns A549 necrotic cells. The experiment in a line: Nuclear extraction from necrotic A549 cells incubated with tracer. In kind it is cell-based, human. The following applies: 50 μmol/L.
In data set [4] the test system is calf-thymus DNA (CT-DNA). Description: UV–vis spectroscopic study of interaction with CT-DNA. In kind it is binding. The following applies: 25 °C, increasing CT-DNA.
The conditions of data set [5]: human, even pregnant women and newborn babies, cited from earlier work.
Data set [6] has as its system necrotic liver and necrotic muscle. The experiment in a line: Fluorescence microscopy of liver and muscle cryostat slices from model rats. To be noted: i.v. 2.0 mg/kg, 12 h to 8 days, λex=620 nm, λem=680 nm. It counts as in vivo, rat.
In data set [7] the test system is A549 cells. The experiment in a line: Fluorescence microscopy of necrotic and viable A549 cells. It counts as cell-based, human. The following applies: 50 μmol/L, 30 min, co-staining with Hoechst 33342 and PI.
The test system of data set [8] is calf-thymus DNA (CT-DNA). The experiment in a line: Competitive study with ethidium bromide on CT-DNA. It counts as binding. In a few lines:
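CT-DNA prepared in 5 mmol/L Tris-HCl/50 mmol/L NaCl, pH 7.4, stirred at 4 °C for three days; concentration set by A260 (ε=6600 L/mol.cm). Test compound (stock 6.0×10−4 mol/L) titrated into 2.5 mL CT-DNA–ethidium bromide (CT-DNA 6.0×10−5 mol/L) to ratios 0 to 7/30. Fluorescence read at 25 °C, λex 530/λem 604 nm. Ksv from Stern–Volmer fit of I0/I versus compound concentration.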

For data set [9] the following is noted: cited from earlier work; for Water solubility: must be dissolved in organic solvents such as DMSO.
In data set [10] the test system is necrotic liver and necrotic muscle. Description: Autoradiography of necrotic/normal liver and partially necrotic muscle sections. The following applies: 24 h after intravenous injection. It counts as in vivo, rat. The method in brief:
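Rats (male SD, 260–280 g) on 0.1% KI drinking water from 3 days before study. Liver necrosis: right-lobe hilum clamped 3 h, then reperfused; muscle necrosis induced with absolute ethanol. Labelled test compound (14.8 MBq/kg, 2.0 mg/kg) in PBS given i.v. via tail vein; sacrifice at 12, 24, 72 h, 8 day (n=5 each). Frozen 30 μm sections cut at −20 °C, 3 h phosphor-screen exposure, then H&E for co-localization.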

The nature of data set [11]: Water solubility. To be noted: can be dissolved in PBS or saline. In kind it is physicochemical.
A short description of data set [12]: Pharmacokinetics. The following applies: normal rats, i.v. 14.8 MBq/kg in PBS, non-compartmental, mean±SD, n=6. It counts as in vivo, rat. The method in brief:
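Six healthy rats dosed i.v. with radiolabelled test compound (14.8 MBq/kg) in PBS. 10 μL tail-slit blood samples drawn at 5, 10, 30 min and 1, 2, 4, 6, 8, 12, 24, 48 h. Samples γ-counted with decay and background correction and expressed as MBq per liter. Parameters derived by non-compartmental analysis; mean±SD.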

Data set [13] can be described thus: In vitro stability of the radiotracer in rat serum. It counts as in vitro ADME. To be noted: stored in rat serum at 37 °C, up to 8 days. In a few lines:
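Radiolabelled test compound mixed with rat serum (1:9 volume ratio) and kept at 37 °C. Sampled at 0.5, 4 h, 1, 2, 3 and 8 day. Label integrity assessed by TLC.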

The subject of data set [14] is necrotic liver and necrotic muscle. In kind it is in vivo, rat.
The mark [15] stands for this setting: γ counting, 24 h after i.v. 14.8 MBq/kg, model rats.

Take `Nc1ccc2c(c1)C(=O)c1ccccc1C2=O` [2-aminoanthraquin]: the “Binding constant with CT-DNA” value in data set [1] was 1.25×10^3 L/(mol/L).

For `Cc1cc(-c2ccc(/N=N/c3ccc4c(S(=O)(=O)O)cc(S(=O)(=O)O)c(N)c4c3O)c(C)c2)ccc1/N=N/c1ccc2c(S(=O)(=O)O)cc(S(=O)(=O)O)c(N)c2c1O` [EB, Evans blue], the “Radioactivity of ^131I-EB in necrotic muscle blocked” value in data set [2] (10 mg/kg EB) is reported as “about 65%”. Besides, the “Uptake in necrotic cell nuclei” value in data set [3] (15 min incubation) came out at 82.3%; in [3] (2 h incubation) it was 79.2%. For the same compound, the “Change of UV–vis absorption bands on addition of CT-DNA” value in [4] was “significant hypochromism accompanied with a red shift”. In addition, the “Adverse reactions in clinical use” value in data set [5] (ref 24, 25) is on record as “without adverse reactions”; in data set [5] (ref 41, 42) it was “without any adverse reactions”. Also, the “Retention in necrotic tissues by fluorescence microscopy” value in data set [6] is reported as “Selective retention of EB in necrotic tissues up to 8 days”. Moreover, in [7], the Cellular localisation result is “specifically located in the nuclei of necrotic cell”. Further, the “Ksv (Stern–Volmer quenching constant; binding constant with CT-DNA)” value in data set [8] (CT-DNA-ethidium bromide displacement, 25 °C, λex=530 nm) is recorded as 5.08×10^5 L/(mol/L). The “Binding constant with CT-DNA relative to 2-aminoanthraquin” value in [8] (EB versus 2-aminoanthraquin) was found to be 400 times.

For the compound `Cc1cc(O)c2c(=O)c3c(O)cc(O)c4c5c(O)cc(O)c6c(=O)c7c(O)cc(C)c8c1c2c(c34)c(c78)c65` [Hyp, Hypericin], the Solubility result in data set [9] was “nearly insoluble in water and most nonpolar solvents”.

For the compound ^131I-evans blue [^131I-EB], in data set [2] (coinjected with excessive cold EB (10 mg/kg), n=3, P<0.01), the “Uptake in necrotic muscle” value stood at 0.47±0.07 %ID/g. For the same compound, the “Uptake in necrotic muscle” value in data set [2] (non-blocking group, n=3) stood at 1.35±0.22 %ID/g. In [10], the “Radioactivity ratio of necrotic to normal liver” value is given as 4.26 and the “Radioactivity ratio of necrotic to normal muscle” value stood at 10.2. For the same compound, in data set [3] (15 min incubation), the “Uptake in necrotic cell nuclei” value is recorded as 82.3%. Moreover, the “Uptake in necrotic cell nuclei” value in data set [3] (2 h incubation) worked out at 79.2%. In addition, the Water solubility entry in data set [11] was “highly water-soluble”. Moreover, in data set [12], the “AUC0–t” value is 564.82±27.55 MBq/L ·h, the “AUC0–∞” value amounted to 737.28±62.32 MBq/L ·h, the “CLz (clearance)” value was 0.021 ± 0.004 L/h/kg and the “Cmax (peak concentration)” value turned out to be 96.84±10.05 MBq/L. Further, in [12], the “Tmax (peak time)” value worked out at 4.98 ± 0 min and the “t1/2z (elimination half-life)” value worked out at 24.40 ± 3.64 h. Besides, the “In vitro stability (radiolabeling stability by TLC)” value in data set [13] was “over 90%”. Besides, in data set [14] (time points 12, 24, 72 h and 8 day), the “Time of highest uptake in necrotic liver and muscle” value is given as 24 h. Besides, in [14] (time points 12, 24, 72 h and 8 day, especially normal liver, spleen, kidney), the “Time of highest radioactivity in normal tissue” value turned out to be 12 h. Further, the “Ratio of uptake in necrotic muscle to normal muscle” value in data set [14] (γ counting, 8th day after i.v. 14.8 MBq/kg, model rats) is reported as 7.43 times. In [14] (setting [15]), the “Radioactivity ratio of necrotic to viable (normal) liver” value stood at 3.41 and the “Radioactivity ratio of necrotic to viable (normal) muscle” value came out at 11.82.

On to ^131I-hypericin, for which the Water solubility result in [9] is listed as “water-insoluble”.

In the case of ^131I-sennidin A, in data set [9], the Water solubility entry is recorded as “water-insoluble”.

The record behind these values is article PMC5989829 (Acta Pharmaceutica Sinica. B, 2017).
